2 molecules from ChEMBL document CHEMBL3526048, “In vitro metabolism of rivoglitazone, a novel peroxisome proliferator-activated receptor γ agonist, in rat, monkey, and human liver microsomes and freshly isolated hepatocytes” (Drug Metab Dispos, 2011) can be followed below.

Series [1] addresses T1, Cytochrome P450 3A5 (Homo sapiens, UniProt P20815). In words: Activity of human CYP3A5 expressed in microsomes isolated from baculovirus infected insect cell assessed as enzyme-mediated 3-(4-((6-methoxy-1-methyl-1H-benzo[d]imidazol-2-yl)methoxy)phenyl)-2-(methylthio)propanoic acid formation at 20 uM after 2 hrs by radio-HPLC/LC-MS/MS analysis in presence of NADPH-generating system/SAM and UDPGA/SAM. Type of series: ADME. An outline of the steps:
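cDNA-expressed human CYP3A5 in baculovirus-insect-cell microsomes (1 mg/ml protein) was incubated with [¹⁴C]rivoglitazone (20 μM) in 50 mM potassium phosphate (pH 7.4) or 100 mM Tris-HCl (pH 7.5). NADPH-generating system: 2 mM NADP⁺, 20 mM glucose 6-phosphate, 2 units/ml G6PDH, 10 mM MgCl₂. Incubation ran 2 h at 37°C with shaking; insect-cell control supersomes served as control. Acetonitrile stop, supernatant concentrated, then radio-HPLC, LC-MS and LC-MS/MS.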

For series [2], the target named is T2, Cytochrome P450 2C8 (Homo sapiens, UniProt P10632).
T2 sequence (P10632 whole entry): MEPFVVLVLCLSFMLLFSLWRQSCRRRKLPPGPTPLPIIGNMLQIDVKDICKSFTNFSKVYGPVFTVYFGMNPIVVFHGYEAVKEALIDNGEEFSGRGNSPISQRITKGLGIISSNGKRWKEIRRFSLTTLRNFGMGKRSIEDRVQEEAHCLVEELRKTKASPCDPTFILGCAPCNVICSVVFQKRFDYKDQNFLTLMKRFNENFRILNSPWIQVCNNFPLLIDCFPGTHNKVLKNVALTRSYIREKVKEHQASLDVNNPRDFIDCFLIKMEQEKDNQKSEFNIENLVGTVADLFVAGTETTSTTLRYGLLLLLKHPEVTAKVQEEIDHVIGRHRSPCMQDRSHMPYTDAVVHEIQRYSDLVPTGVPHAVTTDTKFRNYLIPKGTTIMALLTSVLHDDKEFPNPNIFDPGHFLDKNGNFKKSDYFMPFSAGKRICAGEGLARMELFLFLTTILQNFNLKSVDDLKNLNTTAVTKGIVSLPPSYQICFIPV
In words: Activity of human CYP2C8 expressed in microsomes isolated from baculovirus infected insect cell assessed as enzyme-mediated 2-hydroxy-3-(4-((6-methoxy-1-methyl-1H-benzo[d]imidazol-2-yl)methoxy)phenyl)propanamide formation at 20 uM after 2 hrs by radio-HPLC/LC-MS/MS analysis in presence of NADPH-generating system and NADPH-generating system/SAM. Format: ADME. In outline:
(§1)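 Baculovirus/insect-cell microsomes expressing single human CYPs, 1 mg/ml protein, with 50 mM potassium phosphate (pH 7.4) or 100 mM Tris-HCl (pH 7.5). NADPH-generating system: 2 mM NADP⁺, 20 mM glucose 6-phosphate, 2 units/ml G6PDH, 10 mM MgCl₂. [¹⁴C]rivoglitazone at 20 μM, 2 h at 37°C with shaking. Control used insect-cell control supersomes. Stopped with acetonitrile; supernatant concentrated under nitrogen; metabolites analysed by radio-HPLC, LC-MS and LC-MS/MS.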

The target in the next series is Cytochrome P450 2C19 (Homo sapiens, UniProt P33261). In words: Activity of human CYP2C19 expressed in microsomes isolated from baculovirus infected insect cell assessed as enzyme-mediated 2-mercapto-3-(4-((6-methoxy-1-methyl-1H-benzo[d]imidazol-2-yl)methoxy)phenyl)propanamide formation at 20 uM after 2 hrs by radio-HPLC/LC-MS/MS analysis in presence of NADPH-generating system and NADPH-generating system/SAM. Format: ADME. In outline: as §1

The target in series [3] is T1, Cytochrome P450 3A5. In words: Activity of human CYP3A5 expressed in microsomes isolated from baculovirus infected insect cell assessed as enzyme-mediated (2S,3S,4S,5R,6R)-6-((1-carboxy-2-(4-((6-methoxy-1-methyl-1H-benzo[d]imidazol-2-yl)methoxy)phenyl)ethylthio)carbonylamino)-3,4,5-trihydroxytetrahydro-2H-pyran-2-carboxylic acid formation at 20 uM after 2 hrs by radio-HPLC/LC-MS/MS analysis in presence of NADPH-generating system/SAM. Format: ADME.

The target in series [4] is T3, UDP-glucuronosyltransferase 2B7 (Homo sapiens, UniProt P16662).
T3 sequence (P16662 whole entry): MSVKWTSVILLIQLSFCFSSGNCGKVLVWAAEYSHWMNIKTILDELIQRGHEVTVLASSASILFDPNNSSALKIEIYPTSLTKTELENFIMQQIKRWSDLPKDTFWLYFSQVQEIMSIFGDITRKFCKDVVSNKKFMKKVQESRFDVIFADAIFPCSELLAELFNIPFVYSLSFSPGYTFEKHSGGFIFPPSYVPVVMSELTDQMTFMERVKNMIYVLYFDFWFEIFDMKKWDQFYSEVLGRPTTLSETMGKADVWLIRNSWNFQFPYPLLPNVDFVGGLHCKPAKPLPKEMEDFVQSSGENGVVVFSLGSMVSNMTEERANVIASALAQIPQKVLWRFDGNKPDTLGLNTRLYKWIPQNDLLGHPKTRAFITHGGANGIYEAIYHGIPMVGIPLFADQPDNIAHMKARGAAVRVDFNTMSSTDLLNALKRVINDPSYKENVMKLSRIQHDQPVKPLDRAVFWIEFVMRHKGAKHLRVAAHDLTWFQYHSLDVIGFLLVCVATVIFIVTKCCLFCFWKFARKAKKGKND
In words: Activity of human UGT2B7 expressed in microsomes isolated from baculovirus infected insect cell assessed as enzyme-mediated (2S,3S,4S,5R,6R)-3,4,5-trihydroxy-6-(5-(4-((6-methoxy-1-methyl-1H-benzo[d]imidazol-2-yl)methoxy)benzyl)-2,4-dioxothiazolidin-3-yl)tetrahydro-2H-pyran-2-carboxylic acid formation at 20 uM after 4 hrs by radio-HPLC/LC-MS/MS analysis in presence of UDPGA and UDPGA/SAM. Type of series: ADME.

A short description of series [5]: Drug metabolism in monkey hepatocytes assessed as formation of 2-hydroxy-3-(4-((6-methoxy-1-methyl-1H-benzo[d]imidazol-2-yl)methoxy)phenyl)propanamide at 30 uM after 3 hrs by radio-HPLC/LC-MS/MS analysis in presence of NADPH-generating system and NADPH-generating system/SAM. As to conditions: cynomolgus monkey.
A further series deals with Cytochrome P450 2C9 (Homo sapiens, UniProt P11712). In words: Activity of human CYP2C9 expressed in microsomes isolated from baculovirus infected insect cell assessed as enzyme-mediated 3-(4-((6-methoxy-1-methyl-1H-benzo[d]imidazol-2-yl)methoxy)phenyl)-2-(methylthio)propanoic acid formation at 20 uM after 2 hrs by radio-HPLC/LC-MS/MS analysis in presence of NADPH-generating system/SAM and UDPGA/SAM. Type of series: ADME.

The nature of series [6]: Drug metabolism in rat hepatocytes assessed as formation of 3-(4-((6-methoxy-1-methyl-1H-benzo[d]imidazol-2-yl)methoxy)phenyl)-2-(methylsulfinyl)propanamide at 30 uM after 3 hrs by radio-HPLC/LC-MS/MS analysis in presence of NADPH-generating system/SAM. Type of series: ADME, cell-based, Hepatocyte.
The target of series [7] is T2, Cytochrome P450 2C8. In words: Activity of human CYP2C8 expressed in microsomes isolated from baculovirus infected insect cell assessed as enzyme-mediated compound formation treated with [14C]-rivoglitazone at 20 uM after 2 hrs by radio-HPLC/LC-MS/MS analysis in presence of NADPH-generating system. Format: ADME. An outline of the steps: as §1

T1 sequence (P20815 whole entry): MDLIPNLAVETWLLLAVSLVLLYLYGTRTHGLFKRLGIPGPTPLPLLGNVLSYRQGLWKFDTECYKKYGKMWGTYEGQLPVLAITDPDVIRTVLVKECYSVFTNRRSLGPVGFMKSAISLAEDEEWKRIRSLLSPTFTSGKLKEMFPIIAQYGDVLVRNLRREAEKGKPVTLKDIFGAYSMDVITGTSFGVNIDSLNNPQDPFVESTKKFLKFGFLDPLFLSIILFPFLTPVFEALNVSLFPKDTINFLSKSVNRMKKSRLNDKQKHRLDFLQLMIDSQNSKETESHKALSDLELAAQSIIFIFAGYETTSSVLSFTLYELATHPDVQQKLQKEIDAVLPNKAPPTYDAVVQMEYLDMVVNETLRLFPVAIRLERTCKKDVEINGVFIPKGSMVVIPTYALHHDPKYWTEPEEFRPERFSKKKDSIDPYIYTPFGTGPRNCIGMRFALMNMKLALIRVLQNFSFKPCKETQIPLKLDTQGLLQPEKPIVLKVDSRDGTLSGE
Cytochrome P450 2C9, sequence (P11712 whole entry): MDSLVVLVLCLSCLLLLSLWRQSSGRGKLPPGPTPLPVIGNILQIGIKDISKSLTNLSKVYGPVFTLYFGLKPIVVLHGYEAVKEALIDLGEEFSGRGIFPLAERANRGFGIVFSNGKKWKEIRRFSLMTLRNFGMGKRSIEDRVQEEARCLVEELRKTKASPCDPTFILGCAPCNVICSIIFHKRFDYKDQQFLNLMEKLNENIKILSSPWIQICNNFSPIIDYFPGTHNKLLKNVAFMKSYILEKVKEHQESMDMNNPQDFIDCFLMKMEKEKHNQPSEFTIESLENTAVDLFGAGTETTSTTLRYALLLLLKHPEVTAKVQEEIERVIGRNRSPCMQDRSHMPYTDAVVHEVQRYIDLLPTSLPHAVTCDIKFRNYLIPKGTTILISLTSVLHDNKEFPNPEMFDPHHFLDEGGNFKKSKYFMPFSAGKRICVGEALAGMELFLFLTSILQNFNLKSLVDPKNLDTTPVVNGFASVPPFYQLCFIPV
Cytochrome P450 2C19, sequence (P33261 whole entry): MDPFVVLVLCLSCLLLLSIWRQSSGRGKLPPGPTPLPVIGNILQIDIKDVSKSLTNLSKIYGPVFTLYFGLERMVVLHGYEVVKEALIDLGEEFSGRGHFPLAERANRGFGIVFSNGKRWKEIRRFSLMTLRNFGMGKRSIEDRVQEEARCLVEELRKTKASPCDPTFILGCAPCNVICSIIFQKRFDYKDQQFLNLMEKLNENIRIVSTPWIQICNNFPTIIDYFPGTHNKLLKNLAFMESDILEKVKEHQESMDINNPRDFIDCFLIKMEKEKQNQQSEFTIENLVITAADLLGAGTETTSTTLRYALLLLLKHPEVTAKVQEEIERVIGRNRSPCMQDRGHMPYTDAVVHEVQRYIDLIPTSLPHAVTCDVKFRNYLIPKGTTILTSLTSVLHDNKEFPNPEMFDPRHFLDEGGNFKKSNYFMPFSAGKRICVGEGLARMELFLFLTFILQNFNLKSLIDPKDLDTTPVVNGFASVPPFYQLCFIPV

For `COc1ccc2nc(COc3ccc(C[14CH]4SC(=O)NC4=O)cc3)n(C)c2c1.Cl` (racemic), the Drug metabolism entry is “metabolite_not_detected” on Cytochrome P450 3A5 [1]; “metabolite_detected” at Cytochrome P450 2C8 [2]; “metabolite_detected” on Cytochrome P450 2C19; “metabolite_not_detected” at Cytochrome P450 3A5 [3]; “metabolite_detected” in series [4]; “metabolite_not_detected” in series [5]. The Drug metabolism entry on Cytochrome P450 2C9 is “metabolite_not_detected”; in [6], “metabolite_detected”.

Turning to `COc1ccc2nc(COc3ccc(CC(S)C(=O)O)cc3)n(C)c2c1` (centres undefined), at Cytochrome P450 2C8 [7], the Drug metabolism result was “metabolite_detected”.
